Data on seven compounds can be found in article PMC9798170 (International Journal for Parasitology: Drugs and Drug …, 2022).

Values after ≈ are worked out from the molar mass of the structure shown. “Also recorded” adds a separate entry of the source.

The subject of experiment [1] is P. falciparum 3D7 strain. The note with it: ref Hidayati et al., 2020; cited from earlier work.
For experiment [2], the system named is succinate-cytochrome c (complex II-III activities). Briefly: Counter assay succinate-cytochrome c activity, bovine heart mitochondria. In kind it is biochemical. The note with it: read-out: IC50 of the sample against succinate-cytochrome c (complex II-III). Summed up:
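Run as the NADH assay (phosphate buffer pH 7.4, 2 mM KCN) but with 100 µM cytochrome c and 25 µg/mL bovine heart mitochondria. Reaction started with 10 mM succinate, and cytochrome c reduction read at 550 nm, in quadruplicate. Test compound was serially diluted from 100 to 0.003 µM. DMSO was the 0% inhibition control and 5 µM ascochlorin the 100% inhibition control.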

The test system of experiment [3] is NADH-cytochrome c (complex I-III activities). Briefly: Counter assay NADH-cytochrome c activity, bovine heart mitochondria. In kind it is biochemical. The note with it: read-out: IC50 of the sample against succinate-cytochrome c (complex I-III).
Experiment [4] concerns Plasmodium falciparum 3D7. As to the kind of experiment: Isobologram analysis, fixed-ratio combinations. The experiment is classed as cell-based. The settings on record: fixed ratios 4:1, 3:2, 2:3, 1:4; 72 h. Summed up:
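Test compound was combined with atovaquone or chloroquine at fixed ratios 4:1, 3:2, 2:3 and 1:4, with 5:0 and 0:5 for single agents, in serial dilution. Synchronized rings at 0.3% parasitemia were incubated 72 h at 37 °C under 90% N2/5% CO2/5% O2, then read by PfLDH/diaphorase. IC50 was determined per mixture, and FIC = IC50 in mixture / IC50 alone.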

In experiment [5] the test system is Plasmodium falciparum 3D7. As to the kind of experiment: In vitro antimalarial assay. In kind it is cell-based. The note with it: P. falciparum 3D7, 48 h, microscopic assay; listed as Chloroquine diphosphate. Summed up:
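Test compound stock was 10 mg/mL in DMSO, diluted in RPMI-1640 to final 0.01–100 µg/mL. It was added to culture at ~1% parasitemia and 5% haematocrit in human O+ RBCs with 10% serum, then incubated 48 h at 37 °C. Parasitemia was counted per 1000 RBCs on 10% Giemsa smears. Inhibition was taken relative to the negative control, and IC50 came from a four-parameter logistic fit.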

The test system of experiment [6] is synchronized P. falciparum 3D7 strain. Briefly: Impairment of P. falciparum intraerythrocytic stage development. In kind it is cell-based, Plasmodium falciparum. The note with it: tested at IC50 concentration. Summed up: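 Parasites were sorbitol-synchronized (5% w/v) and set at 0.3% parasitemia in human O+ RBCs in RPMI-1640 with 10% human serum at 37 °C. Sampling was at 0, 24 and 48 h. Giemsa-stained thin smears were scored for stage by light microscopy at 1000×. Each concentration was run in duplicate on the same plate.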

In experiment [7] the target is T1, recombinant PfMQO (Plasmodium falciparum, UniProt C6KT09).
T1 sequence (C6KT09 1-521): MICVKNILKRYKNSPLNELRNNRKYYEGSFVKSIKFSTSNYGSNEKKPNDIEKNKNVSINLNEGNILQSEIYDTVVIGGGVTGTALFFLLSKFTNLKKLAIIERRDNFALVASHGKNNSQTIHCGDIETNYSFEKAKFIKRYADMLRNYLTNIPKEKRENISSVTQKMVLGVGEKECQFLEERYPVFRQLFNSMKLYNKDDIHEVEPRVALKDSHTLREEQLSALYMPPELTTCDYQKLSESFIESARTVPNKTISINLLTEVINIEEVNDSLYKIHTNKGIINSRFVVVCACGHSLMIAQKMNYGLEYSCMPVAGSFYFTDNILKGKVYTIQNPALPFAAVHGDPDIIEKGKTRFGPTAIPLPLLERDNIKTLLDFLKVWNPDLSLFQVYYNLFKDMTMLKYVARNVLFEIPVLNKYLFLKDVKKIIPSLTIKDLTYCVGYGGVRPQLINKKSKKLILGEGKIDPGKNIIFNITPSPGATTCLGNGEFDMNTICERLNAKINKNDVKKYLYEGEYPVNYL
As to the kind of experiment: Recombinant PfMQO activity inhibition assay. The experiment is classed as biochemical. The settings on record: recombinant PfMQO membrane fraction. The method, boiled down: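 PfMQO membrane fraction (3 µg/mL) was used in 50 mM HEPES-KOH pH 7.0 with 1 mM KCN, 25 µM decylubiquinone and 120 µM DCIP. Background was read for 5 min at 600 nm and 37 °C, then malate (400 mM stock) was added and activity recorded for 10 min. DMSO wells served as 0% and no-malate wells as 100%. Runs were in triplicate over test compound 0.001–100 µM, with four-parameter nonlinear fit.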

Experiment [8] has as its system P. falciparum. The settings on record: P. falciparum growth; ref Widyawaruyanti et al., 2007; cited from earlier work.

What is called IC50 is the concentration at which inhibition is half-maximal. For `CC(C)=CCCC1(C)C=Cc2c(CCC(=O)c3ccc(O)cc3O)ccc(O)c2O1` (stereo not drawn) [1-(2,4-dihydroxyphenyl)-3-(8-hydroxy-2-methyl-2-(4-methyl-3-pentenyl)-2H-1-benzopyran-5-yl]-1-propanone], the IC50 in experiment [1] was 1050 nM.
For `CC(/C=C/[C@@]1(C)[C@H](C)CCC(=O)[C@@H]1C)=C\Cc1c(O)c(Cl)c(C)c(C=O)c1O` [Ascochlorin], the IC50 in experiment [2] and in experiment [3] was 10 nM throughout.
Consider `Cc1c(-c2ccc(-c3ccccc3F)cc2)nc2ccc(F)cc2c1C(=O)O` [Brequinar], for which, in experiment [2], the IC50 was 22900 ± 1460 nM.
Turning to `CCN(CC)CCCC(C)Nc1ccnc2cc(Cl)ccc12` (stereo not drawn) [Chloroquine], the “interaction in combination with atovaquone (isobologram)” value in experiment [4] is recorded as “antagonistic interactions; also recorded: antagonism”. The compound further showed an IC50 in experiment [5] of 4 ng/mL (≈ 0.0125 µM). Moreover, the “stage development after 24 h of incubation” value in experiment [6] (24 h) is “ring stage was still dominant”. Besides, the “stage development after 48 h of incubation” value in experiment [6] (48 h) is “accumulation of trophozoite”.
For `CC(C)=CCC/C(C)=C/CC/C(C)=C/Cc1c(O)c2ccccc2oc1=O` [Ferulenol], the IC50 is 0.06 ± 0.01 µg/mL in experiment [7], 170 nM in experiment [7] (listed as ferulenol), 170 ± 10 nM in experiment [2] and 280 ± 80 nM in experiment [3].
In the case of `C=C(C)[C@H]1Cc2c(ccc3c2O[C@@H]2COc4cc(OC)c(OC)cc4[C@@H]2C3=O)O1` [Rotenone], the figures for the IC50 in experiment [2] and in experiment [3] were 1860 ± 110 nM and 10 nM, respectively.
Heteroflavanone C: in experiment [8], the IC50 was 1 nM.
